Here are results for 9 compounds from ChEMBL document CHEMBL3400028, “Evaluation of Aconitum diterpenoid alkaloids as antiproliferative agents” (2015).

SMILES strings stand for the structures.

What all share (assay type): functional
One experiment relates to KB. The experiment can be described thus: Antiproliferative activity against human KB cells by sulforhodamine B assay. An outline of the steps:
(§1)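 Cells in RPMI 1640 (25 mM HEPES, 2 mM L-glutamine, 10% heat-inactivated FBS, antibiotics) at 37 °C, 5% CO2. Seeded at 3–5 × 10³/well with graded concentrations, paclitaxel as assay control, for 72 h. TCA-fixed, stained with 0.04% SRB, dye dissolved in 10 mM Tris, A515 read. GI50 is the concentration halving absorbance versus untreated cells; three or more experiments.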
Background: In SRB staining, fixed cells bind dye roughly in proportion to their protein.

Experiment [1] can be described thus: Antiproliferative activity against multidrug-resistant P-gp expressing human KBVIN cells by sulforhodamine B assay. The procedure, abridged:
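Vincristine-resistant KB subline kept in 100 nM vincristine, then grown 7–10 days without it before testing. RPMI 1640 with 10% FBS, 37 °C, 5% CO2. 3–5 × 10³ cells/well exposed 72 h to a concentration series, paclitaxel as assay control. SRB staining after TCA fixation, A515 read. GI50 is the 50% absorbance reduction versus untreated cells; three or more experiments.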

Experiment [2] is described as follows: Selectivity ratio of GI50 for human KB cells to GI50 for multidrug-resistant P-gp expressing human KBVIN cells. The procedure, abridged:
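Ratio of GI50 in parental KB to GI50 in P-gp-overexpressing KB-VIN. […] KB-VIN cells were grown 7–10 days without vincristine before the assay.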

In another experiment the test system is A549. The experiment can be described thus: Antiproliferative activity against human A549 cells by sulforhodamine B assay. The procedure, abridged:
as §1

For a further experiment, the system named is DU-145. Description: Antiproliferative activity against human DU145 cells by sulforhodamine B assay. The procedure, abridged:
as §1

Broadly, the GI50 is the concentration giving 50% growth inhibition. With `CCN1C[C@]2(COC)CC[C@H](OC)[C@]34C1C([C@H](OC)[C@H]23)[C@]1(OC(C)=O)[C@H]2[C@@H](OC(=O)c3ccc(OC)cc3)[C@](O)(C[C@H]24)[C@@H](OC)[C@@H]1O` [DEOXYJESACONITINE], the GI50 (with KB; in experiment [1]; in the experiment on A549; in the experiment with DU-145) was above 20 µM throughout. Moreover, the RatioGI50 in experiment [2] is listed as above 20.
In the case of `COC[C@]12CN(C)C3C4[C@H](OC)[C@H]1[C@@]3([C@@H](OC)C[C@H]2O)[C@@H]1C[C@@]2(O)[C@H](OC(=O)c3ccccc3)[C@@H]1[C@]4(OC)[C@@H](O)[C@@H]2OC` [HOKBUSINE A], the GI50 (in the experiment with KB; in experiment [1]; in the experiment on A549; in the experiment with DU-145) was above 20 µM in each case. The RatioGI50 in experiment [2] was above 20.
On to `COC[C@@]12CC[C@H](OC)[C@]34C(C([C@H](OC)[C@H]13)[C@]1(OC(C)=O)[C@H]3[C@@H](OC(=O)c5ccccc5)[C@](O)(C[C@H]34)[C@@H](OC)[C@@H]1O)N(C)C2` [HYPACONITINE], for which the GI50 (in the experiment on KB; in experiment [1]; in the experiment on A549; with DU-145) was above 20 µM in each case. Moreover, the RatioGI50 in experiment [2] is above 20.
For the compound `CCN1C[C@]2(C)CC[C@H](O)[C@@]34C5C[C@@H]6[C@@H](OC)C[C@@](O)(C5[C@H]6O)[C@@H](CC23)C14` (stereo not given in full) [KARACOLINE], the GI50 (in the experiment with KB; in experiment [1]; in the experiment on A549; in the experiment with DU-145) was above 20 µM throughout. Further, the RatioGI50 in experiment [2] is reported as above 20.
As to `C=C1[C@H]2C[C@H]3C4N5C[C@]6(C)CCC[C@]47[C@H]([C@H]2O)C3(CC5[C@H]67)[C@@H]1O` [KOBUSINE], the GI50 (in the experiment on KB; in experiment [1]; in the experiment on A549; with DU-145) was above 20 µM each time. Moreover, the RatioGI50 in experiment [2] is recorded as above 20.
`CCN1C[C@]2(C)CC[C@H](OC)[C@@]34[C@@H]5C[C@H]6[C@H](OC)[C@@H]5[C@@]5(C[C@@H]6OC)OCO[C@@]5(C(=O)[C@H]23)[C@@H]14` [PACININE]: the GI50 (with KB; in experiment [1]; in the experiment with A549; with DU-145) was above 20 µM each time. Moreover, the RatioGI50 in experiment [2] is listed as above 20.
Take `CC(=O)O[C@H]1C(=O)[C@@]2(C)[C@H]([C@H](OC(=O)c3ccccc3)[C@]3(O)C[C@H](OC(=O)[C@H](O)[C@@H](NC(=O)c4ccccc4)c4ccccc4)C(C)=C1C3(C)C)[C@]1(OC(C)=O)CO[C@@H]1C[C@@H]2O` [PACLITAXEL]: the GI50 with KB turned out to be 0.0064 µM; in experiment [1] it was 0.95 µM; in the experiment on A549, 0.0071 µM; with DU-145, 0.0057 µM. In addition, the RatioGI50 in experiment [2] was 0.0067.
With `C=C1[C@H]2C[C@H]3C4N5C[C@]6(C)CCC[C@]47[C@H]([C@H]2O)C3(C[C@]5(O)[C@H]67)[C@@H]1O` [PSEUDOKOBUSINE], the GI50 (in the experiment with KB; in experiment [1]; in the experiment with A549; with DU-145) was above 20 µM in each case. In addition, in experiment [2], the RatioGI50 is given as above 20.
Turning to `CCN1C[C@]2(C)CC[C@H](OC)[C@@]34[C@@H]5C[C@H]6[C@H](O)[C@@H]5[C@@]5(C[C@@H]6OC)OCO[C@@]5(C(=O)[C@H]23)[C@@H]14` [YUNNADELPHININE], the GI50 (with KB; in experiment [1]; in the experiment on A549; in the experiment on DU-145) was above 20 µM throughout. The RatioGI50 in experiment [2] is above 20.
